This note sets out measurements from ChEMBL document CHEMBL1921722, “In vitro and in vivo evaluation of select kahalalide F analogs with antitumor and antifungal activities” (Bioorg Med Chem, 2011).

The subject of one data set is DU-145. The data set can be described thus: Cytotoxicity against human DU145 cells by sulforhodamine B assay. The class given is functional. As to conditions: read-out: GI50. The essentials: (§1)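 Run by the NCI Developmental Therapeutics Program on its 60-line human tumour cell panel using the standard procedure. Compounds went through a single-concentration prescreen first, and those active by NCI criteria went on to a five-concentration growth-inhibition test. GI50 is the concentration that cuts growth of treated cells to half that of untreated control cells.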
Background: Sulforhodamine B stains cellular protein and so reports cell mass.

A further data set concerns HCC 2998. Kind of data set: Cytotoxicity against human HCC2998 cells by sulforhodamine B assay. The class given is functional. As to conditions: read-out: GI50. Summed up:
as §1

A further data set deals with A549. The data set can be described thus: Cytotoxicity against human A549 cells by sulforhodamine B assay. The class given is functional. To be noted: read-out: GI50. The essentials: (§2)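 Run at NCI in the DTP 60-cell-line human tumor panel by standard procedure. Compounds were first screened at a single concentration, then tested at five tenfold-spaced concentrations. GI50 is the concentration reducing treated-cell growth to half that of untreated controls; TGI is the concentration completely halting growth.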

A further data set has as its system RPMI-8226. Kind of data set: Cytotoxicity against human RPMI8226 cells by sulforhodamine B assay. As to conditions: read-out: GI50. The class given is functional. The essentials: (§3)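 NCI Developmental Therapeutics Program 60-cell-line human tumor panel screen, run at NCI. A single-concentration pre-screen was followed by a five-concentration dose-response in 10-fold steps. GI50 is the concentration that reduces growth of treated cells to half that of untreated control cells. TGI is the concentration that completely halts growth.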

The next data set has as its system Hs-578T. Kind of data set: Cytotoxicity against human Hs578T cells by sulforhodamine B assay. The class given is functional. The essentials: as §3
For another data set, the system named is SK-OV-3. The data set can be described thus: Cytotoxicity against human SKOV3 cells by sulforhodamine B assay. The class given is functional. As to conditions: read-out: GI50. The essentials: as §3
For another data set, the system named is UACC-257. Kind of data set: Cytotoxicity against human UACC257 cells by sulforhodamine B assay. The class given is functional. To be noted: read-out: GI50. Summed up:
as §3

In the next data set the test system is PC-3. The data set can be described thus: Cytotoxicity against human PC3 cells by sulforhodamine B assay. It counts as functional. To be noted: for GI50: read-out: GI50. The essentials:
as §3

The subject of a further data set is HT-29. The data set can be described thus: Cytotoxicity against human HT-29 cells by sulforhodamine B assay. It counts as functional. As to conditions: read-out: GI50. The essentials:
as §1

The next data set relates to SNB-75. The data set can be described thus: Cytotoxicity against human SNB75 cells by sulforhodamine B assay. It counts as functional. To be noted: read-out: GI50. Summed up: as §3
For the next data set, the system named is KM12. The data set can be described thus: Cytotoxicity against human KM12 cells by sulforhodamine B assay. It counts as functional. As to conditions: read-out: GI50. The essentials: as §3
The next data set deals with COLO 205. The data set can be described thus: Cytotoxicity against human COLO205 cells by sulforhodamine B assay. It counts as functional. To be noted: read-out: GI50. Summed up: as §2
Another data set concerns NCI-H322M. The data set can be described thus: Cytotoxicity against human NCI-H322M cells by sulforhodamine B assay. The class given is functional. To be noted: read-out: GI50. Summed up:
as §3

For the next data set, the system named is Staphylococcus aureus. Kind of data set: Antimicrobial activity against methicillin-resistant Staphylococcus aureus ATCC 43300 by CLSI method. The class given is functional, organism-based.
In a further data set the test system is Aspergillus fumigatus. Kind of data set: Antimicrobial activity against Aspergillus fumigatus ATCC 90906 by CLSI method. The class given is functional, organism-based.
The test system of the next data set is Cryptococcus neoformans. The data set can be described thus: Antimicrobial activity against Cryptococcus neoformans ATCC 90113 by CLSI method. The class given is functional, organism-based.
Data set [1] deals with Mycobacterium intracellulare. The data set can be described thus: Antimicrobial activity against Mycobacterium intracellular ATCC 23068 after 5 days by MABA assay. It counts as functional, organism-based. As to conditions: ATCC 23068, 120 h. The essentials: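 M. intracellulare was tested by a modified Franzblau method. Samples were serially diluted in 20% DMSO/saline, run in duplicate, and inocula were adjusted by OD630. […] IC50 is 50% growth inhibition; MIC is the lowest concentration with no detectable growth.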

The subject of a further data set is Candida albicans. The data set can be described thus: Antimicrobial activity against Candida albicans ATCC 90028 by CLSI method. The class given is functional, organism-based.
A further data set relates to Escherichia coli. Kind of data set: Antimicrobial activity against Escherichia coli ATCC 35218 by CLSI method. The class given is functional, organism-based.
In another data set the test system is Fusarium sp. The data set can be described thus: Antimicrobial activity against Fusarium sp. by CLSI method. The class given is functional, organism-based.
Data set [2] is described as follows: Acute toxicity in iv dosed mouse assessed as mortality. To be noted: in vivo.
Another data set deals with Pseudomonas aeruginosa. The data set can be described thus: Antimicrobial activity against Pseudomonas aeruginosa ATCC 27853 by CLSI method. The class given is functional, organism-based.

Values after ≈ are worked out from the molar mass of the structure shown. Active and inactive are the calls of the source.

In the case of `CC(=O)O[C@H]1C(=O)[C@@]2(C)[C@H]([C@H](OC(=O)c3ccccc3)[C@]3(O)C[C@H](OC(=O)[C@H](O)[C@@H](NC(=O)c4ccccc4)c4ccccc4)C(C)=C1C3(C)C)[C@]1(OC(C)=O)CO[C@@H]1C[C@@H]2O` [PACLITAXEL], the concentration for 50% growth inhibition (GI50) in the data set with DU-145 was 5 nM; with HCC 2998, 3 nM; with A549, 4 nM; in the data set on RPMI-8226, 2 nM; with Hs-578T (read-out: GI50) it was 3 nM; in the data set on SK-OV-3 it was 8 nM. Besides, the GI50 with UACC-257 was 40 nM; in the data set with PC-3, 4 nM; with HT-29, 2 nM; with SNB-75, 4 nM; in the data set on KM12 it was 4 nM; in the data set with COLO 205 it was 3 nM. The GI50 with NCI-H322M came to 13 nM. The TGI with Hs-578T (read-out: TGI) is 100 nM; in the data set with PC-3 (read-out: TGI) it was 10000 nM.

On to `C/C=C1\NC(=O)[C@H](Cc2ccccc2)NC(=O)[C@@H](C(C)C)NC(=O)[C@@H]([C@H](C)CC)NC(=O)[C@H](NC(=O)[C@H](NC(=O)[C@H](CCCN)NC(=O)[C@H]2CCCN2C(=O)[C@H](NC(=O)[C@@H](NC(=O)[C@@H](NC(=O)[C@H](NC(=O)CCCC(C)C)C(C)C)[C@@H](C)O)C(C)C)C(C)C)[C@H](C)CC)[C@H](C)OC(=O)[C@H](C(C)C)NC1=O` [KAHALALIDE F], for which the outcome with Staphylococcus aureus, in the data set with Escherichia coli and in the data set on Pseudomonas aeruginosa was inactive. The MFC against Aspergillus fumigatus was 20 µM (≈ 29.6 µg/mL); against Cryptococcus neoformans, 5 µM (≈ 7.39 µg/mL); against Candida albicans it was 20 µM (≈ 29.6 µg/mL). Besides, the minimal inhibitory concentration (MIC) against Aspergillus fumigatus was 10 µM (≈ 14.8 µg/mL); in the data set with Cryptococcus neoformans, 5 µM (≈ 7.39 µg/mL); in [1], above 20 µM; against Candida albicans, 10 µM (≈ 14.8 µg/mL). The compound also yielded a 50% inhibitory concentration (IC50) in [1] above 20000 nM. The minimum bactericidal concentration (MBC) in [1] was above 20 µM. In addition, in the data set with PC-3, the concentration for 50% growth inhibition (GI50) is 170 nM. The outcome in the data set on Fusarium sp. was Active. Further, in data set [2], the MTD was found to be 0.28 mg/kg.

As for `C[C@@H]1[C@H](O)[C@@H](C)/C=C/C=C/C=C/C=C/C=C/C=C/C=C/[C@H](O[C@@H]2O[C@H](C)[C@@H](O)[C@H](N)[C@@H]2O)C[C@@H]2O[C@](O)(C[C@@H](O)C[C@@H](O)[C@H](O)CC[C@@H](O)C[C@@H](O)CC(=O)O[C@H]1C)C[C@H](O)[C@H]2C(=O)O` [AMPHOTERICIN B], in the data set with Aspergillus fumigatus, the MFC came out at 2.5 µM (≈ 2.31 µg/mL) and the lowest concentration to inhibit growth (MIC) was 2.5 µM (≈ 2.31 µg/mL). In the data set on Cryptococcus neoformans, this compound had an MFC of 0.06 µM (≈ 0.0554 µg/mL) and an MIC of 0.016 µM (≈ 0.0148 µg/mL). Besides, in the data set with Candida albicans, 250 nM corresponded to half-maximal inhibition (IC50), the MFC is 1.25 µM (≈ 1.16 µg/mL) and the MIC was 0.625 µM (≈ 0.578 µg/mL).

In [1], `O=C(O)c1cn(C2CC2)c2cc(N3CCNCC3)c(F)cc2c1=O` [CIPROFLOXACIN] returned a minimal bactericidal concentration (MBC) above 1 µM and an MIC of 1 µM (≈ 0.331 µg/mL).

The term GI50 denotes the concentration giving 50% growth inhibition. One may read the TGI as the concentration at which net growth stops. One may read the MIC as the lowest concentration that inhibits growth of the organism. By IC50 is commonly meant the point on the concentration scale where inhibition reaches its midpoint. Higher therefore signals a need for much substance. One may read the MBC as the lowest tested concentration that kills the bacteria rather than only halting them. A higher MBC goes with less potent killing.
